# From the RNAGym collection of RNA variant scans (doi:10.1126/science.aae0568)
# Fewer inactive variants are shown than the library holds.
# B1: tRNA (parent)
# chain: GUUCCGUUGGCGUAAUGGUAACGCGUCUCCCUCCUAAGGAGAAGACUGCGGGUUCGAGUCCCGUACGGAACG
# Variants of: B1
# Test: yeast fitness relative to wild type (ratio to wild type); higher = fitter; tRNA-Arg(CCU), competitive growth, 37 C, YPD
# Procedure, shortened: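 Gene amplicons from the start population and from each of six end populations were read by 100-nucleotide paired-end sequencing. Those end populations came from pooled Saccharomyces cerevisiae strains carrying tRNA-Arg(CCU) gene variants at the native locus, competed in YPD at 37°C for 24 hours. Fitness relative to wild type was worked out from changes in genotype frequencies. Genotypes needed ≥ 100 starting reads, and estimates < 0.5 were set to 0.5.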
row,Variant,yeast fitness
1,U28G C62U C66G,0.568
2,U28G C66U,0.778
3,U28G G38A A40G G56A,0.626
4,U28G G38A A40G G56A C62U,≤ 0.5
5,U28G G38A A57C,≤ 0.5
6,U28G G38C A43G U59C C60G,≤ 0.5
7,U28G G39C C55G,≤ 0.5
8,U28G G41C,0.551
9,U28G G41C G56A,0.562
10,U28G G48A C49G G50U,0.611
11,U28G G48A G67C A69G,≤ 0.5
12,U28G G50C,0.637
13,U28G G50C A57U C62A,0.619
14,U28G G50U C60G,≤ 0.5
15,U28G G51A C62G,≤ 0.5
16,U28G G51C U64A C66U,≤ 0.5
17,U28G G51C U64A C66U A69C,0.583
18,U28G G52A,0.681
19,U28G G67A,0.69
20,U28G U32A,0.678
21,U28G U32A G38C,0.653
22,U28G U32A G38C A43G,0.551
23,U28G U32C C49G G52C,≤ 0.5
24,U28G U35G A45U,≤ 0.5

row,Variant,yeast fitness
1,U28G U47C,0.824
2,U28G U64G,0.628
3,C29A A36C,0.634
4,C29A A36C C55U C61A,≤ 0.5
5,C29A A36C G52C,0.545
6,C29A A36C G58A,≤ 0.5
7,C29A A36C G68A,≤ 0.5
8,C29A A36G A45C G56A,≤ 0.5
9,C29A A36U C61U G67A G68U,≤ 0.5
10,C29A A37C A42C G50A,≤ 0.5
11,C29A A37G A57G G67C A69U,≤ 0.5
12,C29A A37G G58A,≤ 0.5
13,C29A A37U,≤ 0.5
14,C29A A37U C49A,≤ 0.5
15,C29A A40G A43G C55U C61U C66G,≤ 0.5
16,C29A A40G C55U,≤ 0.5
17,C29A A40U A45C C49A A57G,0.574
18,C29A A42C,0.662
19,C29A A42G,0.672
20,C29A A42G A45U G50A,0.534
21,C29A A42G A45U G50A C60A,≤ 0.5
22,C29A A42G A57C,0.592
23,C29A A42G A70U,0.582
24,C29A A42G C61G,0.533

row,Variant,yeast fitness
1,C29A A42G G63A,≤ 0.5
2,C29A A42U C46A,0.619
3,C29A A42U C46A G63A,≤ 0.5
4,C29A A43G,0.645
5,C29A A43U,0.585
6,C29A A43U A57C,0.642
7,C29A A45C C49U C66U,≤ 0.5
8,C29A A45G,0.578
9,C29A A45U,0.524
10,C29A A45U U59C,0.721
11,C29A A57C,0.555
12,C29A A57U A65C,0.584
13,C29A A57U C60G C62A,≤ 0.5
14,C29A A57U C62U,≤ 0.5
15,C29A A69G,0.6
16,C29A C30A,0.591
17,C29A C30A G50A A70C,≤ 0.5
18,C29A C30A G58A,≤ 0.5
19,C29A C30A G58C C62U,0.565
20,C29A C30G A36C G44C G51C,≤ 0.5
21,C29A C30G G50C,≤ 0.5
22,C29A C30G G50C A65G,≤ 0.5
23,C29A C30U A36U A70C,≤ 0.5
24,C29A C30U C49U,≤ 0.5

row,Variant,yeast fitness
1,C29A C30U C62G U64A,0.553
2,C29A C30U G58A,≤ 0.5
3,C29A C30U U47C U64C,≤ 0.5
4,C29A C30U U64C,≤ 0.5
5,C29A C31A A40C G44A U59A,0.682
6,C29A C31G C55A G58A,0.568
7,C29A C31G C60A,0.656
8,C29A C31G G39A G48C,≤ 0.5
9,C29A C31G G51C C62G,≤ 0.5
10,C29A C31U A40U,≤ 0.5
11,C29A C31U A42C,0.576
12,C29A C33A G51C C61U,≤ 0.5
13,C29A C33G A37G C49U C66U,≤ 0.5
14,C29A C33G C61U,0.619
15,C29A C33G U35C C66U,≤ 0.5
16,C29A C33U C55G,0.633
17,C29A C33U C62A A69C,≤ 0.5
18,C29A C33U U47A,≤ 0.5
19,C29A C34G A57C,≤ 0.5
20,C29A C34U A36U C61U G67U,≤ 0.5
21,C29A C34U G48C,≤ 0.5
22,C29A C46A A70G,≤ 0.5
23,C29A C46G,0.634
24,C29A C46U A57G,≤ 0.5

row,Variant,yeast fitness
1,C29A C46U A70G,0.711
2,C29A C49G,0.623
3,C29A C49U C62U,0.562
4,C29A C55A,≤ 0.5
5,C29A C55G A65G,0.57
6,C29A C55U,0.603
7,C29A C60A C66G,≤ 0.5
8,C29A C60G,0.584
9,C29A C61G,≤ 0.5
10,C29A C61G A70U,≤ 0.5
11,C29A C61G C66U A69U,≤ 0.5
12,C29A C61G G67C G68A,≤ 0.5
13,C29A C61U,0.647
14,C29A C62A,0.581
15,C29A C62U G68A,≤ 0.5
16,C29A C62U U64C,0.554
17,C29A G38A,0.764
18,C29A G39C,0.817
19,C29A G39C A57G C61U C66U,0.561
20,C29A G41A,0.551
21,C29A G41A A43C A70C,≤ 0.5
22,C29A G44C G67A,≤ 0.5
23,C29A G48A,0.688
24,C29A G48A G50A C66U,≤ 0.5

row,Variant,yeast fitness
1,C29A G48C,0.613
2,C29A G48C A69C,0.531
3,C29A G48C A70G,0.54
4,C29A G50C A70U,≤ 0.5
5,C29A G51A,0.544
6,C29A G51C,≤ 0.5
7,C29A G52C G68A,≤ 0.5
8,C29A G56A,0.794
9,C29A G56C,≤ 0.5
10,C29A G56C C61A,≤ 0.5
11,C29A G58A,0.653
12,C29A G63A,0.623
13,C29A G68C,0.621
14,C29A G68U,0.721
15,C29A U32A A45C A65C,0.651
16,C29A U32C,0.618
17,C29A U32C A42U C66A A69C,≤ 0.5
18,C29A U32C A42U G67A,0.522
19,C29A U32C C49A,≤ 0.5
20,C29A U32C U35A,≤ 0.5
21,C29A U35A A70U,0.716
22,C29A U35A G67C,≤ 0.5
23,C29A U35C,≤ 0.5
24,C29A U35C A40U,0.639

row,Variant,yeast fitness
1,C29A U35C A70G,≤ 0.5
2,C29A U35C G50A,≤ 0.5
3,C29A U35C G67A,≤ 0.5
4,C29A U35G C55G G68A A69C,≤ 0.5
5,C29A U47A G68C,≤ 0.5
6,C29A U47C A57C U59A,≤ 0.5
7,C29A U53A,0.51
8,C29A U54A A57U,0.535
9,C29A U54G,≤ 0.5
10,C29A U59C,0.688
11,C29A U64C,0.632
12,C29A U64C A69C,≤ 0.5
13,C29G A36G,0.548
14,C29G A36G A40U,≤ 0.5
15,C29G A36G A43U C66A,≤ 0.5
16,C29G A36G C66G,≤ 0.5
17,C29G A36U,0.569
18,C29G A36U A43G,≤ 0.5
19,C29G A36U A45U C55A,≤ 0.5
20,C29G A36U C46G,0.755
21,C29G A36U C49U,0.538
22,C29G A37C G58A,≤ 0.5
23,C29G A37G,0.599
